Results as given in ChEMBL document CHEMBL1649269, “In vitro activities of three new dihydrofolate reductase inhibitors against clinical isolates of gram-positive bacteria” (2009).
Converted amounts (≈) assume the structure as drawn.

Key:
Staphylococcus aureus [1] = assay: Antimicrobial activity against methicillin-sensitive Staphylococcus aureus by agar dilution method; assay type: functional
Method in brief: (§1)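 MICs against clinical MRSA or MSSA isolates by CLSI agar dilution, with S. aureus ATCC 29213 as control strain. Percentage of susceptible isolates was calculated from the MICs using CLSI breakpoints.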

Staphylococcus aureus [2] = assay: Antimicrobial activity against methicillin-sensitive Staphylococcus aureus assessed as susceptible isolates by agar dilution method; assay type: functional; method in brief: as §1
Staphylococcus aureus [3] = assay: Antimicrobial activity against methicillin-resistant Staphylococcus aureus by agar dilution method; assay type: functional; method in brief: as §1
Staphylococcus aureus [4] = assay: Antimicrobial activity against Heterovancomycin-resistant Staphylococcus aureus by agar dilution method; assay type: functional
Method in brief: (§2)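 Clinical S. aureus isolates classed as hVISA or VISA by population analysis profiling. MICs by CLSI agar dilution, with S. aureus ATCC 29213 as control strain.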

Staphylococcus aureus [5] = assay: Antimicrobial activity against vancomycin-resistant Staphylococcus aureus by agar dilution method; assay type: functional; method in brief: as §2
Staphylococcus [6] = assay: Antimicrobial activity against Coagulase-negative Staphylococcus by agar dilution method; assay type: functional
Method in brief: (§3)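 CLSI agar dilution MIC testing of clinical isolates of staphylococci and Listeria. S. aureus ATCC 29213 and S. pneumoniae ATCC 49619 served as control strains. The percentage of susceptible isolates was calculated from CLSI breakpoints.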

Staphylococcus [7] = assay: Antimicrobial activity against Coagulase-negative Staphylococcus assessed as susceptible isolates by agar dilution method; assay type: functional; method in brief: as §3
[8] = tested on: Streptococcus sp. 'group A'; assay: Antimicrobial activity against Group A Streptococcus by agar dilution method; assay type: functional
Method in brief: (§4)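 Clinical isolates of beta-hemolytic streptococci, S. mitis and S. pneumoniae were tested by CLSI methodology, with Mueller-Hinton medium supplemented with 5% lysed horse blood. S. aureus ATCC 29213 and S. pneumoniae ATCC 49619 served as control strains. The percentage of susceptible isolates was derived from CLSI breakpoints.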

[9] = tested on: Streptococcus sp. 'group A'; assay: Antimicrobial activity against Group A Streptococcus assessed as susceptible isolates by agar dilution method; assay type: functional; method in brief: as §4
[10] = tested on: Streptococcus sp. 'group B'; assay: Antimicrobial activity against Group B Streptococcus by agar dilution method; assay type: functional; method in brief: as §4
[11] = tested on: Streptococcus sp. 'group B'; assay: Antimicrobial activity against Group B Streptococcus assessed as susceptible isolates by agar dilution method; assay type: functional; method in brief: as §4
[12] = Antimicrobial activity against Group C Streptococcus by agar dilution method; assay type: functional; details: Streptococcus sp. 'group C'; method in brief: as §4
[13] = Antimicrobial activity against Group C Streptococcus assessed as susceptible isolates by agar dilution method; assay type: functional, Streptococcus sp. 'group C'; method in brief: as §4
[14] = Antimicrobial activity against Group G Streptococcus by agar dilution method; assay type: functional; details: Streptococcus sp. 'group G'; method in brief: as §4
[15] = Antimicrobial activity against Group G Streptococcus assessed as susceptible isolates by agar dilution method; assay type: functional, Streptococcus sp. 'group G'; method in brief: as §4
Streptococcus pneumoniae [16] = assay: Antimicrobial activity against Streptococcus pneumoniae by agar dilution method; assay type: functional; method in brief: as §4
Streptococcus pneumoniae [17] = assay: Antimicrobial activity against Streptococcus pneumoniae assessed as susceptible isolates by agar dilution method; assay type: functional; method in brief: as §4
Corynebacterium sp. [18] = assay: Antimicrobial activity against Corynebacterium spp. by agar dilution method; assay type: functional
Corynebacterium sp. [19] = assay: Antimicrobial activity against Corynebacterium spp. assessed as susceptible isolates by agar dilution method; assay type: functional
Listeria monocytogenes [20] = assay: Antimicrobial activity against Listeria monocytogenes by agar dilution method; assay type: functional; method in brief: as §3
Listeria monocytogenes [21] = assay: Antimicrobial activity against Listeria monocytogenes assessed as susceptible isolates by agar dilution method; assay type: functional; method in brief: as §3
Streptococcus mitis [22] = assay: Antimicrobial activity against Streptococcus mitis assessed as susceptible isolates by agar dilution method; assay type: functional; details: in the assay text read “broth dilution method” for “agar dilution method”; method in brief: as §4
Streptococcus mitis [23] = assay: Antimicrobial activity against Streptococcus mitis by broth dilution method

COc1ncc(C2c3ccccc3C=NN2C(=O)/C=C/c2cc(Cc3cnc(N)nc3N)cc(OC)c2OC)cn1 (stereo not drawn)
MIC50 (Staphylococcus aureus [1]): 0.03 µg/mL (≈ 0.0543 µM) | MIC90 (Staphylococcus aureus [1]): 0.03 µg/mL (≈ 0.0543 µM) | Activity (Staphylococcus aureus [2]): 100% | MIC (Staphylococcus aureus [3]): 0.015 µg/mL (≈ 0.0271 µM) | MIC50 (Staphylococcus aureus [3]): 0.015 µg/mL (≈ 0.0271 µM) | MIC90 (Staphylococcus aureus [3]): 0.06 µg/mL (≈ 0.109 µM) | MIC50 (Staphylococcus aureus [4]): 0.03 µg/mL (≈ 0.0543 µM) | MIC90 (Staphylococcus aureus [4]): 0.06 µg/mL (≈ 0.109 µM) | MIC50 (Staphylococcus aureus [5]): 0.03 µg/mL (≈ 0.0543 µM) | MIC90 (Staphylococcus aureus [5]): 0.25 µg/mL (≈ 0.452 µM) | MIC50 (Staphylococcus [6]): 0.06 µg/mL (≈ 0.109 µM) | MIC90 (Staphylococcus [6]): 8 µg/mL (≈ 14.5 µM) | Activity (Staphylococcus [7]): 86% | MIC50 [8]: 0.06 µg/mL (≈ 0.109 µM) | MIC90 [8]: 0.06 µg/mL (≈ 0.109 µM) | Activity [9]: 100% | MIC50 [10]: 0.03 µg/mL (≈ 0.0543 µM) | MIC90 [10]: 0.06 µg/mL (≈ 0.109 µM) | Activity [11]: 100% | MIC50 [12]: 0.015 µg/mL (≈ 0.0271 µM) | MIC90 [12]: 0.06 µg/mL (≈ 0.109 µM) | Activity [13]: 100% | MIC50 [14]: 0.03 µg/mL (≈ 0.0543 µM) | MIC90 [14]: 0.06 µg/mL (≈ 0.109 µM) | Activity [15]: 100% | MIC50 (Streptococcus pneumoniae [16]): 0.06 µg/mL (≈ 0.109 µM) | MIC90 (Streptococcus pneumoniae [16]): 0.12 µg/mL (≈ 0.217 µM) | Activity (Streptococcus pneumoniae [17]): 100% | MIC50 (Corynebacterium sp. [18]): 0.06 µg/mL (≈ 0.109 µM) | MIC90 (Corynebacterium sp. [18]): 4 µg/mL (≈ 7.24 µM) | Activity (Corynebacterium sp. [19]): 83% | MIC (Listeria monocytogenes [20]): 0.015 µg/mL (≈ 0.0271 µM) | MIC50 (Listeria monocytogenes [20]): 0.015 µg/mL (≈ 0.0271 µM) | MIC90 (Listeria monocytogenes [20]): 0.015 µg/mL (≈ 0.0271 µM) | Activity (Listeria monocytogenes [21]): 100% | Activity (Streptococcus mitis [22]): 100% | MIC (Streptococcus mitis [23]): < 0.008 µg/mL | MIC50 (Streptococcus mitis [23]): < 0.008 µg/mL

COc1cc(Cc2cnc(N)nc2N)cc(/C=C/C(=O)N2N=Cc3ccccc3C2c2cnc(N3CCOCC3)nc2)c1OC (stereo not drawn)
MIC50 (Staphylococcus aureus [1]): 0.12 µg/mL (≈ 0.197 µM) | MIC90 (Staphylococcus aureus [1]): 0.25 µg/mL (≈ 0.411 µM) | Activity (Staphylococcus aureus [2]): 100% | MIC (Staphylococcus aureus [3]): 0.06 µg/mL (≈ 0.0987 µM) | MIC50 (Staphylococcus aureus [3]): 0.06 µg/mL (≈ 0.0987 µM) | MIC90 (Staphylococcus aureus [3]): 0.06 µg/mL (≈ 0.0987 µM) | MIC50 (Staphylococcus aureus [4]): 0.06 µg/mL (≈ 0.0987 µM) | MIC90 (Staphylococcus aureus [4]): 0.06 µg/mL (≈ 0.0987 µM) | MIC (Staphylococcus aureus [5]): 0.06 µg/mL (≈ 0.0987 µM) | MIC50 (Staphylococcus aureus [5]): 0.06 µg/mL (≈ 0.0987 µM) | MIC90 (Staphylococcus aureus [5]): 0.5 µg/mL (≈ 0.823 µM) | MIC50 (Staphylococcus [6]): 0.06 µg/mL (≈ 0.0987 µM) | MIC90 (Staphylococcus [6]): 4 µg/mL (≈ 6.58 µM) | Activity (Staphylococcus [7]): 86% | MIC50 [8]: 0.06 µg/mL (≈ 0.0987 µM) | MIC90 [8]: 0.12 µg/mL (≈ 0.197 µM) | Activity [9]: 100% | MIC [10]: 0.06 µg/mL (≈ 0.0987 µM) | MIC50 [10]: 0.06 µg/mL (≈ 0.0987 µM) | MIC90 [10]: 0.12 µg/mL (≈ 0.197 µM) | Activity [11]: 100% | MIC50 [12]: 0.06 µg/mL (≈ 0.0987 µM) | MIC90 [12]: 0.12 µg/mL (≈ 0.197 µM) | Activity [13]: 100% | MIC [14]: 0.03 µg/mL (≈ 0.0494 µM) | MIC50 [14]: 0.03 µg/mL (≈ 0.0494 µM) | MIC90 [14]: 0.06 µg/mL (≈ 0.0987 µM) | Activity [15]: 100% | MIC50 (Streptococcus pneumoniae [16]): 0.12 µg/mL (≈ 0.197 µM) | MIC90 (Streptococcus pneumoniae [16]): 0.12 µg/mL (≈ 0.197 µM) | Activity (Streptococcus pneumoniae [17]): 100% | MIC50 (Corynebacterium sp. [18]): 0.12 µg/mL (≈ 0.197 µM) | MIC90 (Corynebacterium sp. [18]): 4 µg/mL (≈ 6.58 µM) | Activity (Corynebacterium sp. [19]): 83% | MIC (Listeria monocytogenes [20]): 0.06 µg/mL (≈ 0.0987 µM) | MIC50 (Listeria monocytogenes [20]): 0.06 µg/mL (≈ 0.0987 µM) | MIC90 (Listeria monocytogenes [20]): 0.06 µg/mL (≈ 0.0987 µM) | Activity (Listeria monocytogenes [21]): 100% | Activity (Streptococcus mitis [22]): 100% | MIC50 (Streptococcus mitis [23]): 0.015 µg/mL (≈ 0.0247 µM)
